Series [1] deals with individuals with type 2 diabetes. The series is described as follows: Safety assessments. Particulars: all injection regions; N (%) of 25. It counts as in vivo, human. The essentials:
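Over three treatment periods, 25 participants with type 2 diabetes each received one 5.6 U/kg s.c. dose per region (thigh, abdomen, upper arm), stayed in-house to 60 h, and underwent a 36–60 h glucose clamp at 7.5 mmol/L. Monitoring covered adverse events, labs, vital signs and examination. Hypoglycaemia levels: 1, plasma glucose <3.9 and ≥3.0 mmol/L; 2, <3.0 mmol/L; 3, severe cognitive impairment needing assistance.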

The nature of a further series: Pharmacokinetics. It is filed as in vivo, human. As to conditions: single s.c. dose 5.6 U/kg; p < 0.001.
In another series the test system is albumin. As to conditions: after s.c. administration and absorption into the circulation; cited from earlier work.

On to insulin icodec, for which the “Participants reporting adverse events” value in series [1] was 12 (48%) participants. Moreover, the “Cmax after single dose higher for upper arm versus thigh” value in “Pharmacokinetics” is listed as 24%. The Binding to albumin result in the series on albumin is reported as “binds strongly to albumin”.

Values taken from PMC9902323 (Clinical Drug Investigation, 2023).
